Data on 8 molecules can be found in ChEMBL document CHEMBL1142625, “Antifungal substances against pathogenic fungi, talaroconvolutins, from talaromyces convolutus” (J Nat Prod, 2000).

The subject of test [1] is Aspergillus fumigatus. In words: Antifungal activity against Aspergillus fumigatus Fresenius 167 assessed as diameter of inhibition zone at 20 ug/disk after 48 to 72 hrs by paper disk assay. It is filed as functional. To be noted: for zone of inhibition at 20 µg/disc: Aspergillus fumigatus, read-out: IZ. The procedure, abridged: (§1)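 Compound was absorbed onto 8 mm paper disks and the disks were placed on assay plates seeded with the test fungus. Plates contained Sabouraud's glucose broth agar and were incubated at 25 °C. After 48–72 h, the diameter of the inhibition zone was recorded in mm.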

Test [2] concerns Candida albicans. The test is described as follows: Antifungal activity against Candida albicans 7N assessed as diameter of inhibition zone at 1 ug/disk after 48 to 72 hrs by paper disk assay. It is filed as functional. As to conditions: for zone of inhibition at 1 µg/disc: Candida albicans, read-out: IZ. The procedure, abridged: as §1
Test [3] deals with Aspergillus niger. In words: Antifungal activity against Aspergillus niger Van Tieghem H7160B assessed as diameter of inhibition zone at 5 ug/disk after 48 to 72 hrs by paper disk assay. It is filed as functional. To be noted: for zone of inhibition at 5 µg/disc: Aspergillus niger, Van Tieghem, read-out: IZ. The procedure, abridged:
as §1

The test system of test [4] is Candida albicans. The test is described as follows: Antifungal activity against Candida albicans 7N assessed as diameter of inhibition zone at 100 ug/disk after 48 to 72 hrs by paper disk assay. As to conditions: for zone of inhibition at 100 µg/disc: Candida albicans, read-out: IZ. It is filed as functional. The procedure, abridged: as §1
The test system of test [5] is Aspergillus fumigatus. The test is described as follows: Antifungal activity against Aspergillus fumigatus Fresenius 167 assessed as diameter of inhibition zone at 100 ug/disk after 48 to 72 hrs by paper disk assay. As to conditions: for zone of inhibition at 100 µg/disc: Aspergillus fumigatus, read-out: IZ. In kind it is functional. The procedure, abridged: as §1

For test [6], the system named is Aspergillus niger. The test is described as follows: Antifungal activity against Aspergillus niger Van Tieghem H7160B assessed as diameter of inhibition zone at 100 ug/disk after 48 to 72 hrs by paper disk assay. In kind it is functional. To be noted: for zone of inhibition at 100 µg/disc: Aspergillus niger, Van Tieghem, read-out: IZ. The procedure, abridged: as §1

In test [7] the test system is Aspergillus niger. The test is described as follows: Antifungal activity against Aspergillus niger Van Tieghem H7160B assessed as diameter of inhibition zone at 20 ug/disk after 48 to 72 hrs by paper disk assay. As to conditions: for zone of inhibition at 20 µg/disc: Aspergillus niger, Van Tieghem, read-out: IZ. It is filed as functional. The gist of the method: as §1

In test [8] the test system is Candida albicans. In words: Antifungal activity against Candida albicans 7N assessed as diameter of inhibition zone at 5 ug/disk after 48 to 72 hrs by paper disk assay. It is filed as functional. As to conditions: for zone of inhibition at 5 µg/disc: Candida albicans, read-out: IZ. The procedure, abridged:
as §1

The subject of test [9] is Aspergillus fumigatus. The test is described as follows: Antifungal activity against Aspergillus fumigatus Fresenius 167 assessed as diameter of inhibition zone at 5 ug/disk after 48 to 72 hrs by paper disk assay. In kind it is functional. As to conditions: for zone of inhibition at 5 µg/disc: Aspergillus fumigatus, read-out: IZ. The gist of the method:
as §1

For test [10], the system named is Candida albicans. In words: Antifungal activity against Candida albicans 7N assessed as diameter of inhibition zone at 20 ug/disk after 48 to 72 hrs by paper disk assay. To be noted: for zone of inhibition at 20 µg/disc: Candida albicans, read-out: IZ. It is filed as functional. The procedure, abridged: as §1
Test [11] has as its system Cryptococcus neoformans. The test is described as follows: Antifungal activity against Cryptococcus neoformans (Sanfelice) Vuillemin ATCC 90112 assessed as diameter of inhibition zone upto 100 ug/disk after 48 to 72 hrs by paper disk assay. It is filed as functional, organism-based. The procedure, abridged:
as §1

The subject of test [12] is Candida albicans. In words: Antifungal activity against Candida albicans 7N assessed as diameter of inhibition zone upto 100 ug/disk after 48 to 72 hrs by paper disk assay. In kind it is functional, organism-based. The gist of the method: as §1
For test [13], the system named is Aspergillus fumigatus. In words: Antifungal activity against Aspergillus fumigatus Fresenius 167 assessed as diameter of inhibition zone upto 100 ug/disk after 48 to 72 hrs by paper disk assay. It is filed as functional, organism-based. The gist of the method:
as §1

For test [14], the system named is Aspergillus niger. In words: Antifungal activity against Aspergillus niger Van Tieghem H7160B assessed as diameter of inhibition zone upto 100 ug/disk after 48 to 72 hrs by paper disk assay. It is filed as functional, organism-based. The gist of the method: as §1
Test [15] concerns Aspergillus fumigatus. In words: Antifungal activity against Aspergillus fumigatus Fresenius 167 assessed as diameter of inhibition zone at 1 ug/disk after 48 to 72 hrs by paper disk assay. To be noted: for zone of inhibition at 1 µg/disc: read-out: IZ. In kind it is functional. The procedure, abridged:
as §1

The subject of test [16] is Cryptococcus neoformans. In words: Antifungal activity against Cryptococcus neoformans (Sanfelice) Vuillemin ATCC 90112 assessed as diameter of inhibition zone at 5 ug/disk after 48 to 72 hrs by paper disk assay. In kind it is functional. The gist of the method: as §1
Test [17] concerns Cryptococcus neoformans. In words: Antifungal activity against Cryptococcus neoformans (Sanfelice) Vuillemin ATCC 90112 assessed as diameter of inhibition zone at 100 ug/disk after 48 to 72 hrs by paper disk assay. It is filed as functional. The procedure, abridged:
as §1

Test [18] concerns Cryptococcus neoformans. In words: Antifungal activity against Cryptococcus neoformans (Sanfelice) Vuillemin ATCC 90112 assessed as diameter of inhibition zone at 20 ug/disk after 48 to 72 hrs by paper disk assay. In kind it is functional. The procedure, abridged:
as §1

Test [19] deals with Cryptococcus neoformans. In words: Antifungal activity against Cryptococcus neoformans (Sanfelice) Vuillemin ATCC 90112 assessed as diameter of inhibition zone at 1 ug/disk after 48 to 72 hrs by paper disk assay. It is filed as functional. The procedure, abridged: as §1
In test [20] the test system is Aspergillus niger. In words: Antifungal activity against Aspergillus niger Van Tieghem H7160B assessed as diameter of inhibition zone at 1 ug/disk after 48 to 72 hrs by paper disk assay. In kind it is functional. The gist of the method:
as §1

Molecules are shown by their SMILES. Calls of active or inactive are those of the source. The rule behind the calls is not given here.

Regarding `CCC(C)/C=C(\C)[C@H]1C(C)=C[C@@]2(C)C[C@@H](C)CC[C@@H]2[C@H]1C(=O)C1=CC(O)(Cc2ccc(O)cc2)NC1=O` (stereo in doubt; 2) [TALAROCONVOLUTIN B], the zone of inhibition at 20 µg/disc with Aspergillus fumigatus [1] turned out to be 11 mm; in the test with Aspergillus niger [7] it was 10 mm; in the test on Candida albicans [10], 14 mm. Also, the zone of inhibition at 1 µg/disc in the test with Candida albicans [2] worked out at 11 mm. Besides, the results for the zone of inhibition at 5 µg/disc with Aspergillus niger [3], with Candida albicans [8] and with Aspergillus fumigatus [9] were 9 mm, 13 mm and 10 mm, respectively. The figures for the zone of inhibition at 100 µg/disc with Candida albicans [4], in the test on Aspergillus fumigatus [5] and in the test on Aspergillus niger [6] were 15 mm, 12 mm and 11 mm, respectively.
Turning to `CCC(C)/C=C(\C)[C@H]1C(C)=C[C@@]2(C)C[C@@H](C)CC[C@@H]2[C@H]1C(=O)C1=C/C(=C/c2ccc(O)cc2)NC1=O` (some centres undefined), the result with Cryptococcus neoformans [11], in the test on Candida albicans [12], in the test on Aspergillus fumigatus [13] and in the test with Aspergillus niger [14] was inactive.
`C[C@@H]1[C@H](O)[C@@H](C)/C=C/C=C/C=C/C=C/C=C/C=C/C=C/[C@H](O[C@@H]2O[C@H](C)[C@@H](O)[C@H](N)[C@@H]2O)C[C@@H]2O[C@](O)(C[C@@H](O)C[C@@H](O)[C@H](O)CC[C@@H](O)C[C@@H](O)CC(=O)O[C@H]1C)C[C@H](O)[C@H]2C(=O)O` [AMPHOTERICIN B]: the zone of inhibition at 1 µg/disc was 10 mm in the test with Aspergillus fumigatus [15]; 15 mm with Candida albicans [2]; 11 mm in the test on Cryptococcus neoformans [19] (read-out: IZ); 16 mm in the test with Aspergillus niger [20] (Aspergillus niger, Van Tieghem, read-out: IZ). Moreover, the zone of inhibition at 20 µg/disc in the test on Aspergillus fumigatus [1] was found to be 14 mm; with Cryptococcus neoformans [18] (read-out: IZ), 16 mm; with Aspergillus niger [7] it was 24 mm; in the test with Candida albicans [10], 20 mm. Further, the zone of inhibition at 5 µg/disc with Cryptococcus neoformans [16] (read-out: IZ) came to 13 mm; in the test on Aspergillus niger [3], 20 mm; in the test with Candida albicans [8], 18 mm; in the test with Aspergillus fumigatus [9] it was 12 mm. In addition, the zone of inhibition at 100 µg/disc came to 19 mm in the test on Cryptococcus neoformans [17] (read-out: IZ), 20 mm in the test on Candida albicans [4], 17 mm with Aspergillus fumigatus [5] and 25 mm in the test with Aspergillus niger [6].
Turning to `CCOC1C(C(=O)[C@H]2[C@@H](/C(C)=C/C(C)CC)C(C)=C[C@@]3(C)C[C@@H](C)CC[C@H]23)C(=O)NC1(O)Cc1ccc(O)cc1` (some centres undefined) [TALAROCONVOLUTIN C], the result in the test with Aspergillus fumigatus [15], with Candida albicans [2], in the test on Cryptococcus neoformans [16], in the test with Cryptococcus neoformans [17], in the test with Cryptococcus neoformans [18] and with Cryptococcus neoformans [11] was inactive. Besides, the result in the test with Cryptococcus neoformans [19], in the test on Aspergillus niger [3], in the test with Candida albicans [8] and with Aspergillus fumigatus [9] was inactive. Besides, the zone of inhibition at 20 µg/disc is 11 mm with Aspergillus fumigatus [1], 10 mm in the test with Aspergillus niger [7] and 10 mm with Candida albicans [10]. The zone of inhibition at 100 µg/disc in the test on Candida albicans [4], in the test with Aspergillus fumigatus [5] and in the test with Aspergillus niger [6] was 11 mm in each case. Further, in the test on Aspergillus niger [20], the “inhibition zone (IZ)” value is “inactive”.
As for `CCC(C)/C=C(\C)[C@H]1C(C)=C[C@@]2(C)C[C@@H](C)CC[C@@H]2[C@H]1C(=O)C1=CC(O)(Cc2ccc(O)cc2)NC1=O` (stereo in doubt; 5) [TALAROCONVOLUTIN B], the zone of inhibition at 1 µg/disc in the test with Aspergillus fumigatus [15] turned out to be 11 mm. Further, the “inhibition zone (IZ)” value in the test with Aspergillus fumigatus [1] was determined as 15 mm; with Candida albicans [2], 15 mm; in the test on Aspergillus niger [3], 13 mm; with Candida albicans [4], 20 mm; in the test with Aspergillus fumigatus [5], 17 mm; in the test with Aspergillus niger [6] it was 16 mm. The “inhibition zone (IZ)” value with Aspergillus niger [7] is 15 mm; in the test with Candida albicans [8], 17 mm; in the test with Aspergillus fumigatus [9], 14 mm; with Candida albicans [10] it was 18 mm. Also, the Activity with Aspergillus niger [20] turned out to be 11 mm.
With `CCC(C)/C=C(\C)[C@H]1C(C)=C[C@@]2(C)C[C@@H](C)CC[C@@H]2[C@H]1C(=O)C1=CC(O)(Cc2ccc(O)cc2)NC1=O` (stereo in doubt; 5), the outcome with Cryptococcus neoformans [16], in the test with Cryptococcus neoformans [17], in the test with Cryptococcus neoformans [18] and in the test on Cryptococcus neoformans [19] was inactive.
Consider `CCC(C)/C=C(\C)[C@H]1C(C)=C[C@@]2(C)C[C@@H](C)CC[C@@H]2[C@H]1C(=O)C1C(=O)NC2(Cc3ccc(O)cc3)OC(C)(C)OC12` (some centres undefined), for which the result in the test with Cryptococcus neoformans [11], in the test with Candida albicans [12], with Aspergillus fumigatus [13] and with Aspergillus niger [14] was inactive.
For `CCC(C)/C=C(\C)[C@H]1C(C)=C[C@@]2(C)C[C@@H](C)CC[C@@H]2[C@H]1C(=O)C1=CC(O)(Cc2ccc(O)cc2)NC1=O` (stereo in doubt; 2), the result in the test with Aspergillus fumigatus [15], with Cryptococcus neoformans [16], in the test with Cryptococcus neoformans [17], in the test on Cryptococcus neoformans [18], in the test with Cryptococcus neoformans [11] and with Cryptococcus neoformans [19] was inactive. Besides, the outcome with Aspergillus niger [20] was inactive.
